# PMI act – increases human mannose-6-phosphate isomerase activity; P34949; purified human PMI, coupled resazurin fluorescence, 20 min; active compounds read high; 1 = vehicle control, 0 substrate-free wells; activation factor at 20 µM; 0.005% of 190,000 active; AID 1214;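 active means activation factor of 2 or more at 20 µM, relative to plate controls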
# Target sequence (P34949 whole entry, looked up): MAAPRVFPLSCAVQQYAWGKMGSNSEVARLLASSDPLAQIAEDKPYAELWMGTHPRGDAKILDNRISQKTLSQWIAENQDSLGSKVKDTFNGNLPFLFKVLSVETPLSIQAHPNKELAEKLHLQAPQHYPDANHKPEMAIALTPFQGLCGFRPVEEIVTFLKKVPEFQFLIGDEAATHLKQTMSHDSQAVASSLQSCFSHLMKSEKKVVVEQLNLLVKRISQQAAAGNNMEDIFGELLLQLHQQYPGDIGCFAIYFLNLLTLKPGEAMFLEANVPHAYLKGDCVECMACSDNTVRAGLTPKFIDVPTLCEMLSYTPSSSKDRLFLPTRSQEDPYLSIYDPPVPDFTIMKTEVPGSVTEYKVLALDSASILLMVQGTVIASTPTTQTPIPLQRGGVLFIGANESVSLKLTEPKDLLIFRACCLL
# PMI act hi M6P – increases human PMI activity with near-saturating mannose 6-phosphate; P34949; coupled PMI enzyme assay, resazurin fluorescence, 20 min; active compounds read high; 1 = untreated enzyme, 0 = substrate-free blank; activation factor at 20 µM; 0.34% of 190,000 active;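 active means activation factor of 2 or more at 20 µM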
#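 Material: human phosphomannose isomerase with PGI, G6PDH, diaphorase coupling enzymes / Reagent: Man-6-P substrate 1.0 mM / Dosing: single compound dose of 20 µM, 1% DMSO final / Incubation: enzyme reaction with compound 20 min at room temperature / Signal: resorufin fluorescence (Ex 544/Em 590 nm) from resazurin via diaphorase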
# TNAP act hiacc – TNAP (human) activation, high acceptor; 200,000 tested, under 10 active; P05186; purified TNAP, CDP-star luminescence, 1 M DEA, 30 min; active compounds read high; 0 = EDTA background, 1 = DMSO-only activity; activation factor at 20 µM;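 active means activation factor at least 2 at 20 µM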
#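 Dosing: 20 µM single point. System: human TNAP. Amount: TNAP 1/800 final. Incubation: 30 min, room temperature. Read-out: TNAP activation factor scaled between EDTA and DMSO control wells. Signal: luminescence from CDP-star hydrolysis. Medium: 1 M DEA, pH 9.8, Mg2+, Zn2+. Control set: EDTA negative control, DMSO positive control.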
# TNAP inh hi DEA – TNAP (human) inhibition, high acceptor. P05186. purified TNAP, CDP-star luminescence, 1 M DEA. inhibition, % at 20 µM. 0.03% of 200,000 active. AID 1135;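 active means over 50% inhibition of tissue-nonspecific alkaline phosphatase at 20 µM in the single-dose screen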;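 further: plate controls were DMSO wells for no effect and EDTA-quenched wells as full inhibition for full effect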
# TNAP inh noacc – TNAP (human) inhibition, acceptor-free conditions. purified TNAP, CDP-star luminescence, 30 min. inhibition, % at 20 µM. P05186. 0.26% of 200,000 active;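 active means tissue-nonspecific alkaline phosphatase inhibition above about 50% at 20 µM in the single-dose screen, limit read from the data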;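 further: 0% = DMSO negative control and 100% = EDTA positive control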
# Starred values were filed as active, the others as inactive. A selection: hits, their analogues and other compounds. The true share with any hit is near 0.64%.
SMILES,PMI act,PMI act hi M6P,TNAP act hiacc,TNAP inh hi DEA,TNAP inh noacc
O=C(N/N=C/C=C/c1ccccc1[N+](=O)[O-])c1cc(-c2ccccc2)n[nH]1,0.8,0.7,0.9,7,64*
OC(CNCC(c1ccc(Cl)cc1Cl)c1c[nH]c2ccccc12)c1ccccc1 (configuration not stated),1,1,1.1,-7,-9
C=C1c2cc(C)ccc2NC(=O)N1c1ccccc1,1.8,2.9*,1.1,-5,-8
Cc1ccc(N=C2NC(=O)C(CC(=O)O)S2)cc1 (configuration not stated),1,1,1,-4,64*
Cc1ccc(-c2cc(C(=O)N/N=C/C=C/c3ccccc3)n[nH]2)s1,0.9,1,1.1,-5,33
O=c1[nH]c2ccccc2nc1C(Cl)c1ccccc1 (configuration not stated),1.6,2.1*,1,-3,-6
Nc1cc(=O)[nH]c(SCc2csc(-c3ccccc3)n2)n1,1,0.9,1,-3,-17
O=C(Nc1ncn[nH]1)c1ccc(Cl)c(S(=O)(=O)Nc2ccc(Cl)cc2)c1,1.6,2.1*,1,0,-65
Cc1ccc(S(=O)(=O)NNC(=O)C(=O)NNS(=O)(=O)c2ccc(C)cc2)cc1,1,0.9,0.9,5,14
CCCCC(=O)NS(=O)(=O)c1ccc(N=NN(CC)CC)cc1,1,1.1,1.1,-6,-9
CCC(C)(C)C1CCC(=NNc2nc3ccccc3[nH]2)CC1 (configuration not stated),1.7,2*,1,1,32
CCOc1ccc(NC(=O)CN2CCN(CC(=O)c3ccc(OC)c(OC)c3)CC2)cc1,1.4,1.9,1,-4,0
Cc1cccc2sc(NNC(=O)c3ccc(S(=O)(=O)N4CCc5ccccc5C4)cc3)nc12,1.7,2.1*,1,0,0
CC(C)Cc1nnc(NC(=O)Cc2cccs2)s1,1.5,1.4,1,4,1
CC/C(=N/Nc1ccc(Cl)cc1)c1cnnc(SC)n1,1.8,2.5*,0.9,13,9
CCCCN1C(=O)/C(=C2/Sc3ccccc3N2C)S/C1=N\c1ncn[nH]1,1,1,1,0,-10
O=C(/C=C/c1ccccc1)Nc1ccc(Cl)cn1,0.9,0.7,1,-4,-7
O=C(NN1CCN(Cc2ccccc2Cl)CC1)c1ccc(Br)cc1,1.1,0.9,1,-1,-1
COc1ccc(N/N=C(/C)c2cnnc(-c3ccccc3)n2)cc1,1.8,2.4*,0.9,9,12
COc1cc(/C=C2\SC(c3ccccc3)=NC2=O)cc(Cl)c1O,0.6,0.5,0.8,25,52*
CCC(CC)C(=O)N1CCN(c2ccccc2)CC1,1.8,2.8*,1.1,-8,-12
COc1cc(C2C3=C(CCCC3=O)Nc3[nH]n(-c4ccccc4)c(=O)c32)ccc1OC(C)=O (configuration not stated),1.6,2*,1,0,-2
COc1cc2c(cc1OC)CN(Cc1cc(=O)oc3cc(C)c(C)cc13)CC2,1.5,2.2*,1,-3,-42
Cc1cc(-c2csc(N)n2)c(C)n1CCC(C)C,1.6,1.9,1,-1,-15
Cc1nn(Cc2ccc(F)cc2)c(C)c1NC(=O)CCCn1nc([N+](=O)[O-])cc1C,1,1,1.1,-6,-15
SMILES,PMI act,PMI act hi M6P,TNAP act hiacc,TNAP inh hi DEA,TNAP inh noacc
N#Cc1c(-c2ccccc2Cl)cc(-c2ccccc2)[nH]c1=S,1.6,2.5*,1,-3,7
c1ccc(N/N=C(\Cc2nc3ccccc3[nH]2)c2ccccc2)cc1,1.8,2.9*,1,-1,-12
COC(=O)N/N=C(\C)c1ccc(-n2ccnc2)cc1,1.1,1,1.1,-7,-2
COc1cccc(C2Nc3ccccc3C(=O)N2O)c1O (configuration not stated),1.1,1.1,1,1,74*
NC(=S)N/N=C\c1c2ccccc2cc2ccccc12,1.6,2.3*,1,-1,1
CN(c1ccccc1)c1ccc(/C=N/N2CCOCC2)cc1,1.1,1,1,-1,-11
COc1ccc(-c2cc(C(=O)O)nc3ccc4ccccc4c23)cc1OC,1.2,1,1.1,-7,-20
O=C(c1ccc(F)cc1)c1cn[nH]c1-c1ccccc1O,1,0.9,1,-2,56*

# From PubChem BioAssay
